Calls of active or inactive are those of the source. The calls are words filed in the database; no cut-off is given here.
Assays:
[1] = biological target: T1, Nicotinamide phosphoribosyltransferase (Homo sapiens, UniProt P43490); assay: Inhibition of Nampt activity in H2O2-induced DNA damage in human MCF10A cells stably transfected with PIK3CA (H1047R) assessed as loss of PARP activity; assay type: cell-based; settings: MCF-10A
Target sequence in this assay (P43490 whole entry, looked up): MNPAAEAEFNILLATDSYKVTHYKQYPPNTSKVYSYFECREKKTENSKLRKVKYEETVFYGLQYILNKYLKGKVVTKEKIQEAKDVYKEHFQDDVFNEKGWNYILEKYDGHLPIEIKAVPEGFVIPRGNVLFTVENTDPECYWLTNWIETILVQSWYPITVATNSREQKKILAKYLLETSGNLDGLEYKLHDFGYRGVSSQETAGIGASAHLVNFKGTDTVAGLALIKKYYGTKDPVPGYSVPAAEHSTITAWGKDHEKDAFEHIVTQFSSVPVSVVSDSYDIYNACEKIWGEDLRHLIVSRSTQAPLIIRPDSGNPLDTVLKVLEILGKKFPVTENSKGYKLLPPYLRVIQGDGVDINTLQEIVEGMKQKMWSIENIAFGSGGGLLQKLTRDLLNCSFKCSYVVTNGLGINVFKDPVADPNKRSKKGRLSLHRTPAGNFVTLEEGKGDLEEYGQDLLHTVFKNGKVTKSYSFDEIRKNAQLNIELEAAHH

[2] = biological target: T1, Nicotinamide phosphoribosyltransferase; assay: Inhibition of nicotinamide phosphoribosyltransferase-catalyzed conversion of nicotinamide to nicotinamide mononucleotide
In short: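 Coupled-enzyme format: Nampt turnover of nicotinamide to NMN monitored through a downstream coupled reaction; IC50 determined.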
Target sequence in this assay (P43490 whole entry): as the sequence (P43490 whole entry, looked up) above

HCT-116 [3] = assay: Cytotoxicity against human HCT116 cells after 72 hrs; assay type: functional
In short: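 HCT116 colon carcinoma cells treated with compound for 72 h; viability read out as cellular ATP levels.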

HCT-116 [4] = assay: Cytotoxicity against human HCT116 cells after 72 hrs in presence of 10 uM exogenous nicotinic acid; assay type: functional, cell-based; settings: HCT-116, 72 h
In short: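 HCT116 colon carcinoma cells treated for 72 h with compound plus 10 μM exogenous nicotinic acid to test whether killing depends on Nampt; viability read out as cellular ATP levels.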

Thymidylate synthase = Thymidylate synthase (Homo sapiens, UniProt P04818); assay: Inhibition of thymidylate synthase
[5] = biological target: T1, Nicotinamide phosphoribosyltransferase; assay: Inhibition of nicotinamide phosphoribosyltransferase-catalyzed conversion of nicotinamide to nicotinamide mononucleotide relative to untreated enzyme; settings: concentration not given here
Target sequence in this assay (P43490 whole entry, looked up): as above

WIL2 = assay: Cytotoxicity against human W1L2 cells; assay type: functional, cell-based
[6] = biological target: T1, Nicotinamide phosphoribosyltransferase; assay: Inhibition of nicotinamide phosphoribosyltransferase-catalyzed conversion of nicotinamide to nicotinamide mononucleotide at 10 uM
Target sequence in this assay (P43490 whole entry, looked up): as above

[7] = biological target: T1, Nicotinamide phosphoribosyltransferase; assay: Inhibition of nicotinamide phosphoribosyltransferase-mediated decrease in cellular NAD level
Target sequence in this assay (P43490 whole entry): as the sequence (P43490 whole entry, looked up) above

Thymidylate synthase, sequence (P04818 whole entry): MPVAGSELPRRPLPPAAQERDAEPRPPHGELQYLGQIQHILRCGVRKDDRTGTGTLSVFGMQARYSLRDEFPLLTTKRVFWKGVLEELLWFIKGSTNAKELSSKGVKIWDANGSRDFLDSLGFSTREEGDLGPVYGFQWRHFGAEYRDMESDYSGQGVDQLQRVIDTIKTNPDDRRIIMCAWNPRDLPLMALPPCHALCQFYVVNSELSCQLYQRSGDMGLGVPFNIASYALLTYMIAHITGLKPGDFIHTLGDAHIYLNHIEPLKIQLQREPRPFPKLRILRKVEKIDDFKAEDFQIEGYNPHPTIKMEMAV

SMILES	inhibitory concentration [1] [µM]	IC50 [2] [nM]	Activity (HCT-116 [3]) [µM]	further results
CC(C)=CCN(Cc1cc2c(=O)n(C)c(C)nc2cc1Cl)c1ccc(C(=O)NCc2nc3ccccc3[nH]2)cc1	> 5	25	6.4	
C#CCN(Cc1ccccc1Cl)c1ccc(C(=O)NCc2cccnc2)cc1	0.15	4.2	2.4	EC50 (HCT-116 [4]): > 10000 nM
CCN(Cc1ccccc1Cl)c1ccc(C(=O)NCc2cccnc2)cc1	> 5	330	>10	
CC(C)CCN(Cc1ccccc1Cl)c1ccc(C(=O)NCc2cccnc2)cc1	0.0079	6.1	0.39	EC50 (HCT-116 [4]): > 10000 nM
C#CCN(Cc1ccc2nc(C)n(C)c(=O)c2c1)c1ccc(C(=O)NCc2ccc(F)c(F)c2)cc1	> 5	30	>10	
C#CCN(Cc1ccc2nc(C)n(C)c(=O)c2c1)c1ccc(C(=O)NCc2ccccc2F)cc1	> 5	34	9.7	
C#CCN(Cc1ccc2nc(C)n(C)c(=O)c2c1)c1ccc(C(=O)NCc2nc3ccccc3[nH]2)cc1	> 5	130	5.4	
CC(C)CN(Cc1ccccc1Cl)c1ccc(C(=O)NCc2cccnc2)cc1		420		
Cn1cnc2cc(Cl)c(C(=O)Nc3ccc(C(=O)NCc4cccnc4)cc3)cc2c1=O	0.048	12	0.73	
Cc1nc2c(c(=O)[nH]1)CN(C(=O)c1ccc(C(=O)NCc3cccnc3)cc1)CC2	> 5	7200	>10	
C#CCN(Cc1cc2c(=O)n(C)c(CN3CCN(CCCN)CC3)nc2cc1Cl)c1ccc(C(=O)NCc2cccnc2)cc1	0.0018	0.3	0.018	
CC(C)=CCN(Cc1ccccc1Cl)c1ccc(C(=O)NCc2cccnc2)cc1	0.0032	1.9	0.016	EC50 (HCT-116 [4]): > 10000 nM
C#CCN(Cc1cc2c(=O)[nH]c(C)nc2cc1Br)c1ccc(C(=O)NCc2ccccn2)cc1				IC50 (Thymidylate synthase): 156 nM; inhibition [5]: 90%
C#CCN(Cc1cc2c(=O)n(C)c(C)nc2cc1Cl)c1ccc(C(=O)NCc2nc3ccccc3[nH]2)cc1	3.2	40	5.7	
C#CCN(Cc1cc2c(=O)n(C)c(CO)nc2cc1Cl)c1ccc(C(=O)NCc2cccnc2)cc1	0.0001	0.79	0.0016	
C/C=C/CN(Cc1ccc2nc(C)n(C)c(=O)c2c1)c1ccc(C(=O)NCc2cccnc2)cc1	0.0016	2.9	0.0044	
C#CCN(Cc1ccc2nc(C)n(C)c(=O)c2c1)c1ccc(C(=O)NCc2ccc(F)c(F)c2F)cc1	> 5	98	>10	
O=C(NCc1cccnc1)c1ccc(N(Cc2ccccc2)Cc2ccccc2Cl)cc1	0.17	110	0.7	
CC(C)=CCN(Cc1cc2c(=O)n(C)c(C)nc2cc1Cl)c1ccc(C(=O)NCc2cccnc2)cc1	0.0018	11	0.0095	EC50 (HCT-116 [4]): > 10000 nM

SMILES	inhibitory concentration [1] [µM]	IC50 [2] [nM]	Activity (HCT-116 [3]) [µM]	further results
C#CCN(Cc1cc2c(=O)n(C)c(C)nc2cc1Cl)c1ccc(C(=O)NCc2cccnc2)cc1	0.00045	0.55	0.0021	
Cc1c(Sc2ccc(C(=O)NCCc3cccnc3)cc2)[nH]c2nc(N)nc(N)c12		90	>10	
Cc1[nH]c2nc(N)[nH]c(=O)c2c1Sc1ccc(C(=O)NCc2cccnc2)cc1	> 5	2800		
C#CCN(Cc1cc2c(=O)[nH]c(C)nc2cc1Br)c1ccc(C(=O)NCc2ccncc2)cc1				IC50 (Thymidylate synthase): 156 nM
CC(C)=CC(=O)N(Cc1cc2c(=O)n(C)cnc2cc1Cl)c1ccc(C(=O)NCc2cccnc2)cc1	0.37	660	4.1	
Nc1nc(N)c2c(CCc3ccc(C(=O)NCc4cccnc4)cc3)c[nH]c2n1	> 5	600	>10	
CC(C)=CCN(Cc1ccc2nc(C)n(C)c(=O)c2c1)c1ccc(C(=O)NCc2nc3ccccc3[nH]2)cc1	0.7	31	1.4	
C#CCN(Cc1cc2c(=O)n(C)c(CN3CCN(C)CC3)nc2cc1Cl)c1ccc(C(=O)NCc2cccnc2)cc1	5e-05	0.31	0.00046	EC50 (WIL2): 0.49 nM
C#CCN(Cc1ccc2ncn(C)c(=O)c2c1)c1ccc(C(=O)NCc2cccnc2)cc1	0.025	12	0.3	
Cn1cnc2cc(Cl)c(CN(CC3CC3)c3ccc(C(=O)NCc4cccnc4)cc3)cc2c1=O	0.012	13	0.11	
C#CCN(Cc1ccc2nc(C)n(C)c(=O)c2c1)c1ccc(C(=O)NCc2cccc(F)c2)cc1	> 5	250	>10	
Cc1noc(C)c1CN(Cc1ccc2nc(C)n(C)c(=O)c2c1)c1ccc(C(=O)NCc2cccnc2)cc1	0.012	210	5.3	
Cn1cnc2cc(Cl)c(NCc3ccc(C(=O)NCc4cccnc4)cc3)cc2c1=O	0.0093	3.8	0.42	
Cc1c(Sc2ccc(C(=O)NCc3cccnc3)cc2)[nH]c2nc(N)nc(N)c12		1200		
O=C(NCc1cccnc1)c1ccc(N(Cc2ccccc2Cl)CC2CC2)cc1	0.011	1.3	0.059	
C#CCCN(Cc1cc2c(=O)n(C)cnc2cc1Cl)c1ccc(C(=O)NCc2cccnc2)cc1	0.03	12	0.15	
CN(Cc1ccccc1Cl)c1ccc(C(=O)NCc2cccnc2)cc1		> 10000		
CCCN(Cc1ccccc1Cl)c1ccc(C(=O)NCc2cccnc2)cc1	0.24	15	3.5	
C#CCN(Cc1cc2c(O)nc(C)nc2cc1Br)c1ccc(C(=O)NCc2cccnc2)cc1				EC50 (WIL2): 2.8 nM

SMILES	inhibitory concentration [1] [µM]	IC50 [2] [nM]	Activity (HCT-116 [3]) [µM]	further results
C#CCN(Cc1ccc2nc(C)n(C)c(=O)c2c1)c1ccc(C(=O)NCC2CCCNC2)cc1 (centres undefined)		> 10000		inhibition [6]: inactive
Cc1nc2ccc(CN(CC3CC3)c3ccc(C(=O)NCc4cccnc4)cc3)cc2c(=O)n1C	0.019	2600	0.11	
C#CCCN(Cc1ccc2nc(C)n(C)c(=O)c2c1)c1ccc(C(=O)NCc2cccnc2)cc1	2.9	950	6.3	
C#CCN(Cc1ccc2nc(C)n(C)c(=O)c2c1)c1ccc(C(=O)NCc2ccc(Cl)cc2)cc1	> 5	150	>10	
C#CCN(Cc1ccc2nc(C)n(C)c(=O)c2c1)c1ccc(C(=O)NCc2cccnc2)cc1	0.0095	3.6	0.034	
CC(C)=CCN(Cc1cc2c(=O)n(C)nnc2cc1Cl)c1ccc(C(=O)NCc2cccnc2)cc1	0.0017		0.003	
CC(C)=CCN(Cc1ccc2nc(C)n(C)c(=O)c2c1)c1ccc(C(=O)NCc2cccnc2)cc1	0.00023	1.4	0.0035	
Cn1cnc2cc(Cl)c(CN(CC(N)=O)c3ccc(C(=O)NCc4cccnc4)cc3)cc2c1=O	> 1	56	>10	EC50 (HCT-116 [4]): > 10000 nM
CCCCN(Cc1ccccc1Cl)c1ccc(C(=O)NCc2cccnc2)cc1		> 10000		
C/C=C/CN(Cc1ccccc1Cl)c1ccc(C(=O)NCc2cccnc2)cc1	0.0089	1.5	0.099	
O=C(CCCCCCCn1cc(-c2cccnc2)nn1)Nc1ccccc1-c1ccccc1				IC50 [7]: 3 nM
CC(C)=CCN(Cc1ccc2ncn(C)c(=O)c2c1)c1ccc(C(=O)NCc2cccnc2)cc1	0.0004	1.2	0.004	
C#CCN(Cc1coc2nc(N)nc(N)c12)c1ccc(C(=O)NCc2cccnc2)cc1	> 5	> 10000	>10	
C#CCN(Cc1ccc2nc(C)n(C)c(=O)c2c1)c1ccc(C(=O)NCc2ccc3c(c2)OCO3)cc1	> 5	85	>10	
CC(C)=CCN(Cc1cc2c(=O)n(C)cnc2cc1Cl)c1ccc(C(=O)NCc2cccnc2)cc1	0.0005	2.6	0.0073	EC50 (HCT-116 [4]): > 10000 nM
Cc1nc2ccc(CN(C(=O)C3CC3)c3ccc(C(=O)NCc4cccnc4)cc3)cc2c(=O)n1C	2.6	> 10000	>10	
CC(C)=CC(=O)N(Cc1ccc2nc(C)n(C)c(=O)c2c1)c1ccc(C(=O)NCc2cccnc2)cc1	2.2	> 10000	>10	
C#CCN(Cc1ccc2nc(C)n(C)c(=O)c2c1)c1ccc(C(=O)NCc2ccc(F)cc2F)cc1	> 5	49	>10	
Cc1nc2c(c(=O)[nH]1)CN(C(=O)Nc1ccc(C(=O)NCc3cccnc3)cc1)CC2	> 5	29	>10	

— ChEMBL document CHEMBL1800028, “Analogues of 4-[(7-Bromo-2-methyl-4-oxo-3H-quinazolin-6-yl)methylprop-2-ynylamino]-N-(3-pyridylmethyl)benzamide (CB-30865) as potent inhibitors of nicotinamide phosphoribosyltransferase (Nampt)” (J Med Chem, 2010)
